Source: ChEMBL document CHEMBL1155242, “Radiolabeled 5-iodo-3'-O-(17beta-succinyl-5alpha-androstan-3-one)-2'-deoxyuridine and its 5'-monophosphate for imaging and therapy of androgen receptor-positive cancers: synthesis and biological evaluation” (J Med Chem, 2009)

Assays:
[1] = molecular target: T1, Sex hormone-binding globulin (Homo sapiens, UniProt P04278); test: Binding affinity to human sex hormone binding globulin after 30 mins by size-exclusion HPLC analysis; format: ADME
T1 sequence (P04278 whole entry): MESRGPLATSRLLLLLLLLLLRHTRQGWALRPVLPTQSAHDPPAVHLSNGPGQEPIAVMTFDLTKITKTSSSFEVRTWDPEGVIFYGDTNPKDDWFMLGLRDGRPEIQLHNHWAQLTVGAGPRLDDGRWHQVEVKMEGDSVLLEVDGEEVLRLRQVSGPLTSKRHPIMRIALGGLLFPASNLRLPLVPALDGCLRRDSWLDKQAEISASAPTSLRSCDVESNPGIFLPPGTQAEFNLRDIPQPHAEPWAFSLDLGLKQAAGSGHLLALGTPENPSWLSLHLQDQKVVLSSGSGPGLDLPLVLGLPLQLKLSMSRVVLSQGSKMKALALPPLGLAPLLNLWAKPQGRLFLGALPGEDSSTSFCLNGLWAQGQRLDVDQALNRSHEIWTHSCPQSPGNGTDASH
In short: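 Purified human SHBG diluted in PBS pH 7.1 to a range of concentrations; radioligand in CH3CN (10 μL, ~5.4 μCi average) added, vortexed, 30 min at ambient temperature. Aliquots analysed by size-exclusion HPLC for SHBG-bound peak.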

OVCAR-3 [2] = test: Cellular uptake in human OVCAR-3 cells expressing androgen receptor after 24 hrs; format: ADME, cell-based; conditions: ovcar-3, 24 h
In short: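 NIH:OVCAR-3 cells in complete RPMI-1640 exposed to the radioligand for 24 h (concentration series) or at 1.75 μCi/mL for set times; medium then replaced and cells cultured further 24–48 h; whole-cell and DNA uptake in cpm/cell.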

Mus musculus = test: Toxicity in athymic NCr mouse xenografted with human OVCAR-3 cells assessed as hematocrit level at 0.25 mCi, ip administered 31 days after tumor implantation as single bolus dose measured 55 days after implantation by gamma counting in presence of SHBG (Rvb= 51.4 +/- 1.6 %); format: organism-based; conditions: in vivo, 1320 h
Blood = test: Biodistribution in blood of athymic NCr mouse xenografted with human OVCAR-3 cells assessed per gram of tissue at an average 39.5 uCi/dose, ip administered 9 days after tumor implantation as six fractionated doses every 4 days measured after 2 weeks of last dose by gamma counting; format: ADME, organism-based; conditions: in vivo, 336 h
In short: (§1)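 OVCAR-3-bearing and healthy athymic mice given fractionated ip doses on the six-dose every-4-days schedule; tissues, tumor and lavaged cells γ-counted at necropsy, %ID/g; DNA-bound 125I in cells measured as cpm/cell.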

Liver = test: Biodistribution in liver of athymic NCr mouse xenografted with human OVCAR-3 cells assessed per gram of tissue at an average 39.5 uCi/dose, ip administered 9 days after tumor implantation as six fractionated doses every 4 days measured after 2 weeks of last dose by gamma counting; format: ADME, organism-based; conditions: in vivo, 336 h; in short: as §1
Spleen = test: Biodistribution in spleen of athymic NCr mouse xenografted with human OVCAR-3 cells assessed per gram of tissue at an average 39.5 uCi/dose, ip administered 9 days after tumor implantation as six fractionated doses every 4 days measured after 2 weeks of last dose by gamma counting; format: ADME, organism-based; conditions: in vivo, 336 h; in short: as §1
Serum [3] = test: Stability in human serum assessed as half life at 10 to 20 uCi/mL by size-exclusion HPLC analysis; format: ADME, cell-free
In short: (§2)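 The compound was incubated with rabbit or human serum at ambient temperature, and aliquots were taken at 1, 5 and 24 h. Aliquots were run on size-exclusion HPLC (TSK3000; 0.1 M potassium phosphate/0.1 M Na2SO4, pH 6.8, then an acetonitrile gradient). Extracts were run on C18 reversed-phase HPLC (water/acetonitrile with 0.07% TFA). Half-lives came from a monoexponential fit.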

Serum [4] = test: Stability in human serum assessed as half life at 10 to 20 uCi/mL by reversed phase HPLC analysis; format: ADME, cell-free; in short: as §2
OVCAR-3 [5] = test: Cytotoxicity against human OVCAR-3 cells expressing androgen receptor assessed as cell survival at 0.01 to 5 uCi/mL after 24 hrs; format: functional
[6] = Biodistribution in peritoneum of athymic NCr mouse xenografted with human OVCAR-3 cells at 1.12 uCi, ip after 24 hrs by gamma counting; format: ADME, organism-based; conditions: in vivo
OVCAR-3 [7] = test: Antitumor activity against human OVCAR-3 cells xenografted in athymic NCr mouse assessed as number of cancer cells in peritoneum at 180 uCi, ip administered 9 days after tumor implantation as six fractionated doses every 4 days measured after 2 weeks of last dose by gamma counting; format: functional
In short: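 OVCAR-3 ip xenografts in athymic mice; six fractionated ip doses every 4 days, total 180 μCi/mouse, with PBS or vehicle ip controls. Nonadherent tumor cells recovered by peritoneal lavage at necropsy, counted and pellet-weighed.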

OVCAR-3 [8] = test: Cellular uptake in human OVCAR-3 cells xenografted in athymic NCr mouse assessed per gram of cells at 180 uCi, ip administered 9 days after tumor implantation as six fractionated doses every 4 days measured after 12 days by gamma counting; format: ADME, organism-based; conditions: in vivo, 288 h
In short: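 Mice treated with one, three or six ip doses; nonadherent OVCAR-3 cells lavaged at necropsy, 12 days after last of six doses, and counted; %ID/g decay-corrected; DNA-bound fraction measured.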

[9] = Chemical stability in RPMI-1640 serum-free medium assessed as compound hydrolysis at 12.2 uCi after 24 hrs by HPLC analysis; format: physicochemical; conditions: read-out: Activity
[10] = Ratio of drug level in tumor to kidney in athymic NCr mouse xenografted with human OVCAR-3 cells at 180 uCi, ip administered 9 days after tumor implantation as six fractionated doses every 4 days measured after 1.5 hrs by gamma counting; format: ADME, organism-based; conditions: in vivo
[11] = Ratio of drug level in tumor to blood in athymic NCr mouse xenografted with human OVCAR-3 cells at 180 uCi, ip administered 9 days after tumor implantation as six fractionated doses every 4 days measured after 24 hrs by gamma counting; format: ADME, organism-based; conditions: tumour
[12] = Ratio of drug level in tumor to liver in athymic NCr mouse xenografted with human OVCAR-3 cells at 180 uCi, ip administered 9 days after tumor implantation as six fractionated doses every 4 days measured after 24 hrs by gamma counting; format: ADME, organism-based; conditions: in vivo
[13] = Ratio of drug level in tumor to uterus in athymic NCr mouse xenografted with human OVCAR-3 cells at 180 uCi, ip administered 9 days after tumor implantation as six fractionated doses every 4 days measured after 48 hrs by gamma counting; format: ADME, organism-based; conditions: in vivo
[14] = Ratio of drug level in tumor to liver in athymic NCr mouse xenografted with human OVCAR-3 cells at 180 uCi, ip administered 9 days after tumor implantation as six fractionated doses every 4 days measured after 48 hrs by gamma counting; format: ADME, organism-based; conditions: in vivo
[15] = Ratio of drug level in tumor to spleen in athymic NCr mouse xenografted with human OVCAR-3 cells at 180 uCi, ip administered 9 days after tumor implantation as six fractionated doses every 4 days measured after 48 hrs by gamma counting; format: ADME, organism-based; conditions: in vivo
[16] = Ratio of drug level in tumor to blood in athymic NCr mouse xenografted with human OVCAR-3 cells at 180 uCi, ip administered 9 days after tumor implantation as six fractionated doses every 4 days measured after 72 hrs by gamma counting; format: ADME, organism-based; conditions: tumour
[17] = Ratio of drug level in tumor to uterus in athymic NCr mouse xenografted with human OVCAR-3 cells at 180 uCi, ip administered 9 days after tumor implantation as six fractionated doses every 4 days measured after 72 hrs by gamma counting; format: ADME, organism-based; conditions: in vivo

C[C@]12CCC(=O)C[C@@H]1CC[C@@H]1[C@@H]2CC[C@]2(C)[C@@H](OC(=O)CCC(=O)O[C@H]3C[C@H](n4cc([125I])c(=O)[nH]c4=O)O[C@@H]3COP(=O)(O)O)CC[C@@H]12
Kd [1]: 17.2 nM | Bmax ([1]; human, 0.5 h): 4.5 nM | Drug uptake (OVCAR-3 [2]): Dose-dependent effect | Activity (Mus musculus): 55.2% | Drug uptake (Blood): 0.003 %ID | Drug uptake (Liver): 0.017 %ID | Drug uptake (Spleen): 0.043 %ID

C[C@]12CCC(=O)C[C@@H]1CC[C@@H]1[C@@H]2CC[C@]2(C)[C@@H](OC(=O)CCC(=O)O[C@H]3C[C@H](n4cc([125I])c(=O)[nH]c4=O)O[C@@H]3CO)CC[C@@H]12
t1/2 (Serum [3]): 14.7 h | t1/2 (Serum [4]): 14.7 h | Survival (OVCAR-3 [5]): 95% | Drug uptake [6]: > 95% | Activity (OVCAR-3 [7]): 380000000 | Drug uptake (OVCAR-3 [8]): 0.5 %ID | degraded at 24 h, 12.2 uCi [9]: 30% | Ratio [10]: 0.9 | Ratio [11]: 64.7 | Ratio [12]: 65 | Ratio [13]: 16.6 | Ratio [14]: 34.4 | Ratio [15]: 24.8 | Ratio [16]: 42.2 | Ratio [17]: 7.4
